In brackets after ≈: the same amount, converted by molar mass. Activity calls are given as the source filed them. The calls are words filed in the database; no cut-off is given here. Starred links: 1 amine or outer side, 2 acyl side, 3 side chain; linkers in the order of their positions; H or OH if unused. Non-standard residues stand in square brackets, D forms with d. Residues, ends and D or L forms follow the SMILES beside them. X1 = CCCCCCCCCCCCCCCCN([C@@H](CCCCN)C(=O)[*:2])[*:1]; X2 = CCCCCCCCCCCCCCCCN([C@@H](C)C(=O)[*:2])[*:1]
How the values were obtained:
Escherichia coli [1] = assay: Synergistic antibacterial activity against Escherichia coli K12 incubated for 20 to 24 hrs in presence of vancomycin by checkerboard broth microdilution assay; type: functional; conditions: time 20-24 hrs
In short: (§1)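 Checkerboard broth microdilution. E. coli K12 or A. baumannii clinical isolate grown to mid-log (OD ~0.8) and diluted to ~10^5 CFU/mL in MHB. Two-fold dilutions of rifampicin or vancomycin run across the plate against two-fold PA dilutions down it. Incubated 20–24 h at 37 °C, OD read at 470 nm. FICi calculated from the combination MICs.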

[2] = Retention time of the compound by RP-HPLC analysis; type: physicochemical
In short: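 Reverse-phase HPLC, linear gradient 0–100% acetonitrile in water with 0.1% TFA over 20 min; retention time recorded.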

Acinetobacter baumannii [3] = assay: Antibacterial activity against Acinetobacter baumannii incubated for 20 to 24 hrs by broth microdilution method; type: functional; conditions: time 20-24 hrs
In short: (§2)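 Broth microdilution: colonies suspended directly to 1.5×10^8 CFU/mL (0.5 McFarland), then diluted in Mueller–Hinton broth to ~10^5 CFU/mL final. PA stock 1 mg/mL in water, pH 7, serially diluted in MHB. Plates incubated 20–24 h at 37 °C. MIC = lowest concentration inhibiting growth, read as OD600 with optional 1% TTC staining. Triplicate.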

Escherichia coli [4] = assay: Antibacterial activity against Escherichia coli K12 incubated for 20 to 24 hrs by broth microdilution method; type: functional; conditions: time 20-24 hrs; in short: as §2
Staphylococcus aureus [5] = assay: Antibacterial activity against methicillin-resistant Staphylococcus aureus JE2 incubated for 20 to 24 hrs by broth microdilution method; type: functional; conditions: time 20-24 hrs
In short: (§3)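 Broth microdilution in MHB: direct colony suspension at 0.5 McFarland diluted to ~10^5 CFU/mL final; peptide stock 1 mg/mL in water at pH 7, serially diluted. Incubated 20-24 h at 37 °C; MIC taken as the lowest concentration inhibiting growth (OD 600 nm, 1% TTC stain); triplicate; vancomycin and gentamicin as positive controls.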

Staphylococcus aureus [6] = assay: Antibacterial activity against methicillin-resistant Staphylococcus aureus 13C incubated for 20 to 24 hrs by broth microdilution method; type: functional; conditions: time 20-24 hrs; in short: as §3
Escherichia coli [7] = assay: Synergistic antibacterial activity against Escherichia coli K12 assessed as fractional inhibitory concentration index incubated for 20 to 24 hrs in presence of vancomycin by checkerboard broth microdilution assay; type: functional; conditions: time 20-24 hrs; in short: as §1
Acinetobacter baumannii [8] = assay: Synergistic antibacterial activity against Acinetobacter baumannii assessed as fractional inhibitory concentration index incubated for 20 to 24 hrs in presence of vancomycin by checkerboard broth microdilution assay; type: functional; conditions: time 20-24 hrs; in short: as §1
Cell membrane [9] = assay: Induction of inner membrane permeability in Escherichia coli K12 at 2 times FICI in presence of vancomycin by propidium iodide staining based spectrofluorometry; type: subcellular; conditions: dose 2.0 µg/ml
In short: (§4)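 E. coli K12 grown in MHB to mid-log, washed twice in PBS, and diluted to 10^6 CFU/mL in 5 mM HEPES + glucose. Cells preincubated with […] at least 15 min at 37 °C. Then treated with agent at 1/8, 1× or 2× MIC, or with PA–vancomycin 1:1. Fluorescence read at ex 535 / em 615 nm. Polymyxin B as positive control; untreated cells as negative control.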

Cell membrane [10] = assay: Induction of inner membrane permeability in Escherichia coli K12 at 4 ug/mL by propidium iodide staining based spectrofluorometry; type: subcellular; conditions: dose 4.0 µg/ml; in short: as §4
Cell membrane [11] = assay: Induction of inner membrane permeability in Escherichia coli K12 by propidium iodide staining based spectrofluorometry; type: subcellular; conditions: dose 4-64 µg/ml; in short: as §4
Cell membrane [12] = assay: Induction of inner membrane permeability in Escherichia coli K12 at FICI in presence of vancomycin by propidium iodide staining based spectrofluorometry; type: subcellular; conditions: dose 4.0 µg/ml; in short: as §4
Staphylococcus aureus [13] = assay: Antibacterial activity against methicillin resistant Staphylococcus aureus JE2 assessed as fold increase in MIC after 21 days in presence of vancomycin by broth microdilution method relative to MIC before 21 days; type: functional; conditions: time 21 day
Staphylococcus aureus [14] = assay: Antibacterial activity against methicillin resistant Staphylococcus aureus JE2 assessed as fold increase in MIC after 21 days by broth microdilution method relative to MIC before 21 days; type: functional; conditions: time 21 day
HEK293 = assay: Cytotoxicity against HEK293 cells assessed as reduction in cell viability at 64 to 256 ug/ml incubated for 24 hrs by XTT assay; type: toxicity, cell-based; conditions: human, hek293, 24 h, dose 64-256 µg/ml
In short: (§5)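 HEK-293 cells, passages 3–8, seeded at 5×10^4 per well and preincubated 24 h at 37 °C, 5% CO2. Medium replaced with serially diluted PA, final 8–256 µg/mL, for 24 h, in triplicate. XTT reagent (0.5 mg/mL) added for 4 h at 37 °C, then absorbance read at 600 nm.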

[15] = Hemolytic activity in human red blood cells assessed as hemolysis at 8 ug/ml incubated for 60 min relative to control; type: toxicity, cell-based, Erythrocyte; conditions: at 8 µg/mL, read-out: Activity
In short: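 Washed human RBCs at 0.25×10^8 cells/mL final in PBS, mixed with PA (stocks 16–1024 µg/mL, equal volume). Shaken 10 min, then incubated 60 min at 37 °C, 5% CO2. Cells pelleted at 1000 × g; supernatant hemoglobin read at OD405. 5% Triton X-100 taken as 100% hemolysis; water as negative control.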

[16] = Self assembly property of the compound assessed as zeta potential at 250 ug/mL at pH 7 measured after 2 hrs; type: physicochemical; conditions: pH 7, 2 h, dose 250 µg/ml
In short: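 Peptide self-assembled at 1 mg/mL, pH 7, annealed 2 h at 80 °C, and aged overnight. Diluted to 250 µg/mL in water; zeta potential measured at 25 °C.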

[17] = Self assembly property of the compound assessed as formation of micelles at 1 mg/ml incubated overnight by transmission electron microscopy; type: physicochemical
In short: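 Samples were dissolved at 2 mM in water, pH 7, and left at room temperature overnight. Applied to copper grids for 5 min, blotted, and negatively stained with NanoVan for 30 s. Imaged by TEM at 120 kV.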

Escherichia coli [18] = assay: Synergistic antibacterial activity against Escherichia coli K12 assessed as potentiation of vancomycin-induced antibacterial activity by measuring fold increase in vancomycin MIC incubated for 20 to 24 hrs by checkerboard broth microdilution assay relative to vancomycin alone; type: functional; conditions: time 20-24 hrs; in short: as §1
Escherichia coli [19] = assay: Synergistic antibacterial activity against Escherichia coli K12 assessed as potentiation of vancomycin-induced antibacterial activity by vancomycin MIC incubated for 20 to 24 hrs by checkerboard broth microdilution assay; type: functional; conditions: time 20-24 hrs; in short: as §1
[20] = Cytotoxicity against HEK293 cells assessed as cell viability up to 64 ug/ml incubated for 24 hrs by XTT assay relative to control; type: toxicity, cell-based; conditions: human, up to 64 µg/mL, read-out: Activity; in short: as §5
Escherichia coli [21] = assay: Ratio of MIC for Escherichia coli K12 at pH 5.5 to MIC for Escherichia coli K12 at pH 7.0
Staphylococcus aureus [22] = assay: Ratio of MIC for methicillin-resistant Staphylococcus aureus JE2 at pH 5.5 to MIC for methicillin-resistant Staphylococcus aureus JE2 at pH 7.0
Staphylococcus aureus [23] = assay: Antibacterial activity against methicillin-resistant Staphylococcus aureus LAC incubated for 20 to 24 hrs by broth microdilution method; type: functional; conditions: time 20-24 hrs; in short: as §3
Escherichia coli [24] = assay: Synergistic antibacterial activity against Escherichia coli K12 assessed as fractional inhibitory concentration index incubated for 20 to 24 hrs in presence of rifampicin by checkerboard broth microdilution assay; type: functional; conditions: time 20-24 hrs; in short: as §1
Acinetobacter baumannii [25] = assay: Synergistic antibacterial activity against Acinetobacter baumannii assessed as fractional inhibitory concentration index incubated for 20 to 24 hrs in presence of rifampicin by checkerboard broth microdilution assay; type: functional; conditions: time 20-24 hrs; in short: as §1
Cell membrane [26] = assay: Induction of inner membrane permeability in Escherichia coli K12 at 8 to 16 ug/mL by propidium iodide staining based spectrofluorometry; type: subcellular; conditions: dose 8-16 µg/ml; in short: as §4
Staphylococcus aureus [27] = assay: Antibacterial activity against methicillin resistant Staphylococcus aureus JE2 assessed as fold increase in MIC after 5 days by broth microdilution method relative to MIC before 5 days; type: functional; conditions: time 5 day
Escherichia coli [28] = assay: Synergistic antibacterial activity against Escherichia coli K12 assessed as potentiation of rifampicin-induced antibacterial activity by measuring fold increase in rifampicin MIC incubated for 20 to 24 hrs by checkerboard broth microdilution assay relative to rifampicin alone; type: functional; conditions: time 20-24 hrs; in short: as §1
Acinetobacter baumannii [29] = assay: Synergistic antibacterial activity against Acinetobacter baumannii assessed as potentiation of rifampicin-induced antibacterial activity by measuring fold increase in rifampicin MIC incubated for 20 to 24 hrs by checkerboard broth microdilution assay relative to rifampicin alone; type: functional; conditions: time 20-24 hrs; in short: as §1
Cell membrane [30] = assay: Induction of inner membrane permeability in Escherichia coli K12 assessed as shift in bacterial zeta potential at 80 ug/ml measured after 1 hr; type: subcellular; conditions: dose 80.0 µg/ml
Cell membrane [31] = assay: Induction of inner membrane permeability in methicillin-resistant Staphylococcus aureus JE2 assessed as shift in bacterial zeta potential at 80 ug/ml measured after 1 hr; type: subcellular; conditions: dose 80.0 µg/ml
In short: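 Mid-log MRSA JE2 from MHB (OD ~0.8) washed and resuspended in PBS at 5×10^7 CFU/mL, exposed to peptide at 10 × MIC for 1 h, then zeta potential measured at 25 °C; untreated cells as negative control, daptomycin and polymyxin B as reference drugs.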

| Structure (SMILES) | Retention_time [2] | MIC (Acinetobacter baumannii [3]) | MIC (Escherichia coli [4]) | MIC (Staphylococcus aureus [5]) | MIC (Staphylococcus aureus [6]) | Activity (Cell membrane [10]) | Activity (HEK293) | hemolysis at 1 h, 8 ug/ml [15] | Activity [16] | Activity [17] | viability at 24 h [20] | also measured |
| --- | --- | --- | --- | --- | --- | --- | --- | --- | --- | --- | --- | --- |
| CCCCCCCCCCCCCCCCN[C@@H](CCCCN)C(=O)N[C@@H](Cc1c[nH]cn1)C(=O)N[C@@H](CCCCN)C(=O)N[C@@H](Cc1c[nH]cn1)C(=O)N[C@@H](CCCCN)C(=O)O (H-[X1]HKHK-OH) | 13.4 min | 64 µg/mL (≈ 71 µM) | 32 µg/mL (≈ 35.5 µM) | 64 µg/mL (≈ 71 µM) | 32 µg/mL (≈ 35.5 µM) | Active | Non-Toxic | 28.2% | 15.8 mV | Active | 100% | MIC (Escherichia coli [1]): 4 µg/mL; fractional inhibitory concentration index (FICI) (Escherichia coli [7]): 0.15; fractional inhibitory concentration index (FICI) (Acinetobacter baumannii [8]): 1; Activity (Cell membrane [9]): Active; Activity (Cell membrane [11]): Dose-Dependent Effect; Activity (Cell membrane [12]): Active; fold change (FC) (Staphylococcus aureus [13]): 8; fold change (FC) (Staphylococcus aureus [14]): 8; fold change (FC) (Escherichia coli [18]): 32; MIC (Escherichia coli [19]): 4 µg/mL; Ratio (Escherichia coli [21]): > 1; Ratio (Staphylococcus aureus [22]): > 1 |
| CCCCCCCCCCCCCCCCN[C@@H](C)C(=O)N[C@@H](C)C(=O)N[C@@H](C)C(=O)N[C@@H](CCCCN)C(=O)N[C@@H](CCCNC(=N)N)C(=O)N[C@@H](CCCCN)C(=O)N[C@@H](CCCNC(=N)N)C(=O)O (H-[X2]AAKRKR-OH) | 14.3 min | 4 µg/mL (≈ 3.9 µM) | 8 µg/mL (≈ 7.81 µM) | 8 µg/mL (≈ 7.81 µM) | 8 µg/mL (≈ 7.81 µM) | inactive | Non-Toxic | 33.3% | 10.8 mV | Active | 100% | MIC (Staphylococcus aureus [23]): 8 µg/mL (≈ 7.81 µM); fractional inhibitory concentration index (FICI) (Escherichia coli [24]): 0.62; fractional inhibitory concentration index (FICI) (Acinetobacter baumannii [25]): 0.75; Activity (Cell membrane [26]): Active; fold change (FC) (Staphylococcus aureus [27]): 2; fold change (FC) (Escherichia coli [28]): 8; fold change (FC) (Acinetobacter baumannii [29]): 2; Activity (Cell membrane [30]): Active; Activity (Cell membrane [31]): Active |

— ChEMBL document CHEMBL5365541, “Designing peptide amphiphiles as novel antibacterials and antibiotic adjuvants against gram-negative bacteria” (Bioorg Med Chem, 2023)
